Measurements reported in ChEMBL document CHEMBL1777718, “Synthesis and cytotoxicity of 17a-aza-D-homo-androster-17-one derivatives” (Bioorg Med Chem Lett, 2011).

How the values were obtained:
[1] = system: HeLa; assay: Cytotoxicity against human HeLa cells assessed as reduction in optical density by MTT assay relative to control; type: functional, cell-based
Method in brief: (§1)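 MTT assay read as optical density. IC50 is the concentration that cut optical density of treated cells by 50% relative to untreated cells. Values are means of three independent determinations.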

[2] = Cytotoxicity against human SMMC-7404 cells assessed as reduction in optical density by MTT assay relative to control; type: functional, cell-based; method in brief: as §1

| SMILES | IC50 [1] | IC50 [2] |
| --- | --- | --- |
| C[C@]12CC[C@H](O)CC1=CC[C@@H]1[C@@H]2CC[C@]2(C)NC(=O)CC[C@@H]12 | 65.9 µM | > 200 µM |
| C[C@]12CC/C(=N\NC(N)=S)C=C1/C(=N\NC(N)=S)C[C@@H]1[C@@H]2CC[C@]2(C)NC(=O)CC[C@@H]12 | 28.8 µM | 80.5 µM |
| C[C@]12CC/C(=N/O)CC1/C(=N\O)C[C@@H]1[C@@H]2CC[C@]2(C)NC(=O)CC[C@@H]12 (stereo partly drawn) | 75.7 µM | 184 µM |
| CC(=O)O[C@H]1CC[C@@]2(C)C(=CC[C@@H]3[C@@H]2CC[C@]2(C)NC(=O)CC[C@@H]32)C1 | 37.6 µM | > 200 µM |
| C[C@]12CCC(=O)C=C1C(=O)C[C@@H]1[C@@H]2CC[C@]2(C)NC(=O)CC[C@@H]12 | 102 µM | > 200 µM |
| C[C@]12CCC(O)C=C1C(O)C[C@@H]1[C@@H]2CC[C@]2(C)NC(=O)CC[C@@H]12 (stereo partly drawn) | 18.8 µM | > 200 µM |
| C[C@]12CC/C(=N/O)C=C1/C(=N\O)C[C@@H]1[C@@H]2CC[C@]2(C)NC(=O)CC[C@@H]12 | 15.1 µM | > 200 µM |
| C[C@]12CCC(=O)CC1C(=O)C[C@@H]1[C@@H]2CC[C@]2(C)NC(=O)CC[C@@H]12 (stereo partly drawn) | 53.6 µM | 60.8 µM |
| C[C@]12CCC(O)CC1C(O)C[C@@H]1[C@@H]2CC[C@]2(C)NC(=O)CC[C@@H]12 (stereo partly drawn) | 14 µM | 124 µM |
